From ChEMBL document CHEMBL4354825, “Design and Synthesis of Basic Selective Estrogen Receptor Degraders for Endocrine Therapy Resistant Breast Cancer” (J Med Chem, 2019)
The source made the active and inactive calls. The rule behind the calls is not given here.

Key:
[1] = Antiproliferative activity against human MCF7:5C cells assessed as reduction in cell viability incubated for 7 days by Hoechst 33258 dye based assay relative to control; format: functional; conditions: 168 h
Method in brief: (§1)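 Cells were seeded at 5000 per well; MCF7:WS8 had been estrogen-stripped for 2 days first. Compounds were serially diluted in DMSO, with 0.01% DMSO as vehicle. The medium was removed on day 5 (MCF7:WS8) or day 7 (MCF7:5C), and cells were lysed by freezing at −80 °C overnight. DNA was measured by Hoechst 33258 fluorescence. Maximum efficacy was normalized to vehicle (0%) and no cells (100%); at least three biological replicates.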

[2] = Antiproliferative activity against human MCF7:WS8 cells assessed as reduction in cell viability incubated for 5 days by Hoechst 33258 dye based assay; format: functional; conditions: MCF7:WS8, 120 h; method in brief: as §1
[3] = biological target: T1, Estrogen receptor (Homo sapiens) (UniProt P03372); experiment: Inhibition of ERalpha in human MCF7:WS8 cells assessed as increase in degradation of ERalpha incubated for 24 hrs by In-Cell Western assay relative to control; format: cell-based
T1 sequence (whole entry): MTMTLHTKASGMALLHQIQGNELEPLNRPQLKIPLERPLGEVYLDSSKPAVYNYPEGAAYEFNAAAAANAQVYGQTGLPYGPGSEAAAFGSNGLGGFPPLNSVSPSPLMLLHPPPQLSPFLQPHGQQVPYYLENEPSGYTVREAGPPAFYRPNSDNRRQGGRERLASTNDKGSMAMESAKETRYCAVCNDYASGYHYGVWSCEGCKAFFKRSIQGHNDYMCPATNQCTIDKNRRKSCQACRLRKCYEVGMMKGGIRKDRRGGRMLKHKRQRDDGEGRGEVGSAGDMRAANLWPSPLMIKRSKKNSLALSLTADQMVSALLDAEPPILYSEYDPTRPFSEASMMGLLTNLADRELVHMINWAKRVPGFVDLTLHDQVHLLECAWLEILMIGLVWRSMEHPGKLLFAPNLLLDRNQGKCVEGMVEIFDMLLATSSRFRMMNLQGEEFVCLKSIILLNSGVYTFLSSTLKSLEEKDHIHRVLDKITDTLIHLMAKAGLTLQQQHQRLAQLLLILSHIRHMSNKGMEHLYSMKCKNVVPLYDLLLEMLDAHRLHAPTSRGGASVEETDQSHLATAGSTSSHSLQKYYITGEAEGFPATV
Method in brief: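 MCF7:WS8 cells were estrogen-stripped for 2 days and plated at 2.5 × 10^4 per well. After 48 h they were treated for 24 h. ERα was detected by in-cell western (H10 antibody), with signal normalized to CellTag 700.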

[4] = Plasma concentration in C57BL/6 mouse at 100 mg/kg, po measured after 0.5 hrs by LC/MS-MS analysis; format: ADME, organism-based
Method in brief: (§2)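 PK screen in female C57BL/6 mice (N = 3 per time point). Dosed by gavage at 100 mg/kg in HPβD/PEG-400. Plasma and brain were taken from perfused mice at 30 and 120 min. Quantified by LC-MS/MS in MRM mode, with standard curves in each matrix and a common internal standard. Values are mean and s.d.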

[5] = Drug concentration in C57BL/6 mouse brain at 100 mg/kg, po measured after 0.5 hrs by LC/MS-MS analysis; format: ADME, organism-based; conditions: read-out: Drug uptake; method in brief: as §2
[6] = biological target: T1, Estrogen receptor (Homo sapiens); experiment: Induction of degradation of ERalpha in human MCF7:WS8 cells at 100 nM in presence of MG-132 incubated for 24 hrs by Western blot analysis; format: cell-based
Mus musculus [7] = experiment: In vivo degradation of ERalpha in C57BL/6 mouse at 50 mg/kg, po measured after 7 hrs by Western blot analysis; format: functional, organism-based
Method in brief: (§3)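 Female C57BL/6J mice aged 9–12 weeks were dosed at 50 mg/kg p.o. in PEG 400/10% HPCD (1:9 v/v). Regimens were a single dose with sacrifice at 5 h, or 3 daily doses with sacrifice 5 h (n = 5) or 7 h (n = 6) after the last dose. Ovaries and uterus were homogenized, 20 μg protein was run by SDS-PAGE, and the blot was probed for ERα and normalized to β-actin.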

Mus musculus [8] = experiment: In vivo degradation of ERalpha in C57BL/6 mouse at 50 mg/kg, po administered for 3 days and measured on day 3 by Western blot analysis; format: functional, organism-based; method in brief: as §3
[9] = AUClast/D in C57BL/6 mouse plasma at 50 mg/kg, po measured upto 24 hrs by LC-MS/MS analysis; format: ADME, organism-based; conditions: in vivo
Method in brief: (§4)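 Full PK run by a contract lab. Dosing was 50 mg/kg p.o. in water and 10% SBE-β-CD/PEG-400 (9:1 v/v), and 5 mg/kg i.v. Sampling at 0.25, 0.5, 1, 2, 4, 8 and 24 h (N = 5). Plasma samples were diluted in 50% acetonitrile and quantified by LC-MS/MS against standards serially diluted in 50% acetonitrile. Brain was also sampled after the oral dose.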

[10] = Tmax in C57BL/6 mouse brain at 50 mg/kg, po measured upto 24 hrs by LC-MS/MS analysis; format: ADME, organism-based; conditions: in vivo; method in brief: as §4
[11] = Cmax in C57BL/6 mouse brain at 50 mg/kg, po measured upto 24 hrs by LC-MS/MS analysis; format: ADME, organism-based; parameters: dose 50 mg/kg, route oral; conditions: in vivo; method in brief: as §4
[12] = AUClast in C57BL/6 mouse brain at 50 mg/kg, po measured upto 24 hrs by LC-MS/MS analysis; format: ADME, organism-based; parameters: dose 50 mg/kg, time < 24 hr, route oral; conditions: in vivo; method in brief: as §4
[13] = Half life in C57BL/6 mouse at 5 mg/kg, iv measured upto 24 hrs by LC-MS/MS analysis; format: ADME, organism-based; conditions: in vivo; method in brief: as §4
[14] = Cmax in C57BL/6 mouse at 5 mg/kg, iv measured upto 24 hrs by LC-MS/MS analysis; format: ADME, organism-based; parameters: dose 5 mg/kg, route intravenous; conditions: in vivo; method in brief: as §4
[15] = AUClast in C57BL/6 mouse at 5 mg/kg, iv measured upto 24 hrs by LC-MS/MS analysis; format: ADME, organism-based; parameters: time < 24 hr, dose 5 mg/kg, route intravenous; conditions: in vivo; method in brief: as §4
cells = conditions: Homo sapiens, MCF7:5C, 168 h, read-out: pIC50 (converted)
[16] = AUClast/D in CD-1 mouse at 5 mg/kg, iv measured upto 24 hrs by LC-MS/MS analysis; conditions: in vivo
[17] = Tmax in CD-1 mouse plasma at 50 mg/kg, po measured upto 24 hrs by LC-MS/MS analysis; conditions: in vivo
[18] = Cmax in CD-1 mouse plasma at 50 mg/kg, po measured upto 24 hrs by LC-MS/MS analysis; conditions: in vivo
[19] = AUClast in CD-1 mouse plasma at 50 mg/kg, po measured upto 24 hrs by LC-MS/MS analysis; conditions: in vivo
Homo sapiens = species: Homo sapiens; experiment: Cytotoxicity against human MCF7:WS8 3D spheroid cells assessed as reduction in tumor spheroid size at 10 nM incubated for 14 days
T47D = experiment: Cytotoxicity against human T47D 3D spheroid cells assessed as reduction in tumor cell viability at 10 nM incubated for 14 days by celltiter-glo 3D cell viability assay

Efficacy [3]: 92% | concentration at 0.5 h [4]: 2490 nM | concentration at 0.5 h [5]: 1630 nM | Activity [6]: inactive | AUClast/dose [9]: 33.6 ng·h/mL | Tmax [10]: 1 h | Cmax [11]: 635 ng/mL | AUClast [12]: 2106 ng·h/mL | t1/2 [13]: 1.68 h | Cmax [14]: 1590 ng/mL | AUClast [15]: 766 ng·h/mL | IC50 (cells): 0.347 nM | AUClast/dose [16]: 153 ng·h/mL | Tmax [17]: 1 h | Cmax [18]: 413 ng/mL | AUClast [19]: 1678 ng·h/mL
Compound: Cc1cc(F)cc(C)c1C(=O)c1sc2cc(O)ccc2c1Oc1ccc(OC2CN(CCCF)C2)cc1
Emax [1]: 54% | IC50 [2]: 0.55 nM | Activity (Mus musculus [7]): Active | Activity (Mus musculus [8]): Active | Activity (Homo sapiens): Active | Activity (T47D): Active
